In ChEMBL document CHEMBL1130158, “Alkyl-substituted amino acid amides and analogous di- and triamines: new non-peptide G protein activators” (J Med Chem, 1997):

Legend:
HL-60 [1] = assay: Efficacy expressed as maximal stimulation of GTP hydrolysis in HL-60 membranes at a concentration 10 uM; type: functional, Homo sapiens
How it was run: (§1)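 HL-60 cells grown in suspension, differentiated toward neutrophil-like cells with dibutyryl-cAMP (0.2 mM) for 48 h; membranes prepared and steady-state GTP hydrolysis measured with [γ-32P]GTP over increasing compound concentrations. Triplicate determinations, at least three independent experiments. Efficacy = maximal stimulation above basal activity, at the concentration giving maximal stimulation; pEC50 = -log half-maximal concentration, means ± SD.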

HL-60 [2] = assay: -log of the half-maximal concentration for stimulation of GTPase in HL-60 membrane (sensitive to PTX); type: functional; details: Homo sapiens
How it was run: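 Differentiated HL-60 cells (dibutyryl-cAMP 0.2 mM, 48 h) incubated overnight with pertussis toxin (200 ng/mL) or left untreated; membranes prepared and steady-state [γ-32P]GTP hydrolysis measured across increasing concentrations. PTX sensitivity judged by comparing treated with control membranes. Triplicates; pEC50 = -log half-maximal concentration, mean ± SD.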

HL-60 [3] = assay: Efficacy expressed as maximal stimulation of GTP hydrolysis in HL-60 membranes at a concentration 300 uM; type: functional, Homo sapiens
How it was run: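 Steady-state GTP hydrolysis of the membranes was measured over increasing compound concentrations in triplicate, across at least three independent experiments. Efficacy is the maximal stimulation above basal activity, with the concentration giving that maximum reported.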

HL-60 [4] = assay: -log of the half-maximal concentration for stimulation of GTPase in HL-60 membrane; type: functional; details: Homo sapiens; how it was run: as §1
[5] = target: Histamine H1 receptor (Cavia porcellus) (UniProt P31389); assay: Histamine activity against H1 receptor of guinea pig ileum; type: tissue-based
Sequence of Histamine H1 receptor (Cavia porcellus) (P31389 whole entry): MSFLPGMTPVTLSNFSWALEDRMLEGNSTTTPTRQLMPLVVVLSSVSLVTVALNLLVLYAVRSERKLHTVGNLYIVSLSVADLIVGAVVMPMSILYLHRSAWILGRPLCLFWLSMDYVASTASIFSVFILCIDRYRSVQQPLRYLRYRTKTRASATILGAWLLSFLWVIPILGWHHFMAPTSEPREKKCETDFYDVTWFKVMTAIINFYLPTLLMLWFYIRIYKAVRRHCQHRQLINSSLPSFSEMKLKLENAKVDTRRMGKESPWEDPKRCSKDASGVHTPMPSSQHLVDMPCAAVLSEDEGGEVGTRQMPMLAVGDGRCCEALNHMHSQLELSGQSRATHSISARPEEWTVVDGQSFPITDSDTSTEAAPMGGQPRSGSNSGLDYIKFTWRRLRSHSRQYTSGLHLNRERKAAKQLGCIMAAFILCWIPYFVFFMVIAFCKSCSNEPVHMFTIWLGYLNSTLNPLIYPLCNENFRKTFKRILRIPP

HL-60 [6] = assay: Efficacy expressed as maximal stimulation of GTP hydrolysis in HL-60 membranes at a concentration 5 uM; type: functional, Homo sapiens; how it was run: as §1
HL-60 [7] = assay: Efficacy expressed as maximal stimulation of GTP hydrolysis in HL-60 membranes at a concentration 2 uM; type: functional, Homo sapiens; how it was run: as §1
[8] = target: Histamine H2 receptor (Cavia porcellus) (UniProt P47747); assay: Histamine activity against Histamine H2 receptor of guinea pig atrium; type: tissue-based; details: Cardiac atrium
Sequence of Histamine H2 receptor (Cavia porcellus) (P47747 whole entry): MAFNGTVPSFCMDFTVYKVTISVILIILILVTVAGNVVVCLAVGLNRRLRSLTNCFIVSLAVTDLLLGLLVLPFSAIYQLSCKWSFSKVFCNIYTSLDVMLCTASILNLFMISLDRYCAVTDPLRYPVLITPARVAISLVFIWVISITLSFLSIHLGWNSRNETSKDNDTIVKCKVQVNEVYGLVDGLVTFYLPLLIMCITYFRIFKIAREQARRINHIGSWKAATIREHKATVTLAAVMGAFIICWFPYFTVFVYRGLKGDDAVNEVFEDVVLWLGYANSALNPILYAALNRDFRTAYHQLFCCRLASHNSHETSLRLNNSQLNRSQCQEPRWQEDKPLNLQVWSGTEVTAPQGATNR

[9] = target: Muscarinic acetylcholine receptor M3 (Cavia porcellus) (UniProt Q8VH26); assay: Affinity towards Muscarinic acetylcholine receptor M3 in guinea pig ileum; type: tissue-based
Sequence of Muscarinic acetylcholine receptor M3 (Cavia porcellus) (Q8VH26 1-587): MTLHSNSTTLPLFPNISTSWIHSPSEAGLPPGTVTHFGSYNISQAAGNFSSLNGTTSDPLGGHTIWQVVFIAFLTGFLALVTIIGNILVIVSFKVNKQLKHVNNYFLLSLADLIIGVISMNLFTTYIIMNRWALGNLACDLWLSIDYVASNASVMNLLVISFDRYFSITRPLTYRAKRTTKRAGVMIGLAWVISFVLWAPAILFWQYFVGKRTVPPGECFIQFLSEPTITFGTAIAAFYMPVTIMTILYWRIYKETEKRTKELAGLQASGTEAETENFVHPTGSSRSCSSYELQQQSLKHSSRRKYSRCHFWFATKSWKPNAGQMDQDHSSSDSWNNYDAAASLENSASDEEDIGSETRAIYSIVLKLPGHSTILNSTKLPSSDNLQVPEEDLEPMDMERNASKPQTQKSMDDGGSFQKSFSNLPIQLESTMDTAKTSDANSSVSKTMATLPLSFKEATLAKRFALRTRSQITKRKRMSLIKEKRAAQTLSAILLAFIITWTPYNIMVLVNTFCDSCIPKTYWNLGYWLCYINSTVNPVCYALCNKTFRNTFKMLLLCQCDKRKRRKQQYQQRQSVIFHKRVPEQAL

[10] = target: Histamine H1 receptor (Cavia porcellus) (UniProt P31389); assay: Histamine activity against Histamine H1 receptor of guinea pig ileum; type: tissue-based
[11] = target: Histamine H3 receptor (Cavia porcellus) (UniProt Q9JI35); assay: Histamine activity against Histamine H3 receptor of guinea pig ileum; type: tissue-based
Sequence of Histamine H3 receptor (Cavia porcellus) (Q9JI35 whole entry): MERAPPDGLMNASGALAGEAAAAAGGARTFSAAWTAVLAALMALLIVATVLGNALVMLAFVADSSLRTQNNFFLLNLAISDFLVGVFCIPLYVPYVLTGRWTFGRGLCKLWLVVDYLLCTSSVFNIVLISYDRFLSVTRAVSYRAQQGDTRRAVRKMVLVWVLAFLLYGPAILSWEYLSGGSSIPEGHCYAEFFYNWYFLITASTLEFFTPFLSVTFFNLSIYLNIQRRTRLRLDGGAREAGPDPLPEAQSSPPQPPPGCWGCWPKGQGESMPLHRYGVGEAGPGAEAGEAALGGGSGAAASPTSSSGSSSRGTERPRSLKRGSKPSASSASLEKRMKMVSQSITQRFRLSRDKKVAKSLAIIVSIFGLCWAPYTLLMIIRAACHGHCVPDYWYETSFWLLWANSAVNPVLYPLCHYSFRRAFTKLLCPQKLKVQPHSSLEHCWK

HL-60 [12] = assay: Efficacy expressed as maximal stimulation of GTP hydrolysis in HL-60 membranes at a concentration 7.5 uM; type: functional, Homo sapiens; how it was run: as §1
HL-60 [13] = assay: Efficacy expressed as maximal stimulation of GTP hydrolysis in HL-60 membranes at a concentration 3 uM; type: functional, Homo sapiens; how it was run: as §1
HL-60 [14] = assay: Efficacy expressed as maximal stimulation of GTP hydrolysis in HL-60 membranes at a concentration 20 uM; type: functional, Homo sapiens; how it was run: as §1
HL-60 [15] = assay: Efficacy expressed as maximal stimulation of GTP hydrolysis in HL-60 membranes at a concentration 0.75 uM; type: functional, Homo sapiens; how it was run: as §1
HL-60 [16] = assay: Efficacy expressed as maximal stimulation of GTP hydrolysis in HL-60 membranes at a concentration 30 uM; type: functional, Homo sapiens; how it was run: as §1

SMILES: CC[C@H](C)[C@H](N)C(=O)N[C@@H](CC(N)=O)C(=O)N[C@@H](CC(C)C)C(=O)N[C@@H](CCCCN)C(=O)N[C@@H](C)C(=O)N[C@@H](CC(C)C)C(=O)N[C@@H](C)C(=O)N[C@@H](C)C(=O)N[C@@H](CC(C)C)C(=O)N[C@@H](C)C(=O)N[C@@H](CCCCN)C(=O)N[C@@H](CCCCN)C(=O)N[C@H](C(=O)N[C@@H](CC(C)C)C(N)=O)[C@@H](C)CC
- Efficacy (HL-60 [1]): 100%
- EC50 (HL-60 [2]): 3160 nM

SMILES: CCCCCCCCCCCCNC(=O)[C@@H](N)CCC/N=C(\N)N[N+](=O)[O-]
- Efficacy (HL-60 [3]): 156%

SMILES: CCCCCCCCCCCCNC(=O)C(N)CCCN (stereo unspecified)
- Efficacy (HL-60 [1]): 117%
- EC50 (HL-60 [4]): 2510 nM
- -Log K [5]: 5.3

SMILES: CCCCCCCCCCCCNC(=O)[C@@H](N)CCCCN [N-DODECYL LYSINE AMIDE]
- EC50 (HL-60 [2]): 794 nM
- Efficacy (HL-60 [6]): 116%

SMILES: CCCCCCCCCCCCNCC(N)CCCCN (stereo unspecified)
- EC50 (HL-60 [2]): 501 nM
- Efficacy (HL-60 [7]): 120%

SMILES: CCCCCCCCCCCCNCC(N)CCCN (stereo unspecified)
- -Log K [8]: 4.1
- -Log K [9]: 5.2
- EC50 (HL-60 [4]): 1000 nM
- -Log K [10]: 5.4
- Efficacy (HL-60 [6]): 126%
- -Log K [11]: < 6

SMILES: CCCCCCCCCCCCNC(=O)[C@@H](N)CCCN=C(N)N
- Efficacy (HL-60 [12]): 92%
- EC50 (HL-60 [4]): 794 nM

SMILES: CCCCCCCCCCCCCCNC(=O)[C@@H](N)CCCCN
- EC50 (HL-60 [2]): 501 nM
- Efficacy (HL-60 [13]): 100%

SMILES: CCCCCCCCCCCCNC(=O)CN
- Efficacy (HL-60 [14]): 100%
- EC50 (HL-60 [4]): 3980 nM

SMILES: CCCCCCCCCCCCCCCCNCC(N)CCCCN (stereo unspecified)
- Efficacy (HL-60 [15]): 84%
- EC50 (HL-60 [2]): 251 nM

SMILES: CCCCCCCCCCCCNC(=O)[C@@H](N)CCC(N)=O
- EC50 (HL-60 [4]): 7940 nM
- Efficacy (HL-60 [16]): 110%

SMILES: CCCCCCCCCCCCNC(=O)C(N)CCN (stereo unspecified)
- Efficacy (HL-60 [1]): 105%
- EC50 (HL-60 [4]): 1260 nM

SMILES: CCCCCCCCCCCCNC(=O)[C@@H](N)Cc1c[nH]cn1
- Efficacy (HL-60 [14]): 125%
- EC50 (HL-60 [4]): 3160 nM

SMILES: CCCCCCCCCCCCCCNCC(N)CCCCN (stereo unspecified)
- Efficacy (HL-60 [15]): 117%
- EC50 (HL-60 [2]): 251 nM

SMILES: CCCCCCCCCCCCNCC(N)CCN (stereo unspecified)
- EC50 (HL-60 [4]): 631 nM
- Efficacy (HL-60 [13]): 128%

SMILES: CCCCCCCCCCCCCCCCNC(=O)[C@@H](N)CCCCN [LYCETAMINE]
- EC50 (HL-60 [2]): 501 nM
- Efficacy (HL-60 [7]): 90%

SMILES: CCCCCCCCCCCCNC(=O)C(N)CN (stereo unspecified)
- Efficacy (HL-60 [1]): 131%
- EC50 (HL-60 [4]): 2510 nM

SMILES: CCCCCCCCCCCCNCCN
- EC50 (HL-60 [4]): 1000 nM
- Efficacy (HL-60 [6]): 92%

SMILES: CCCCCCCCCCCCNC(=O)CNC(=O)CN
- EC50 (HL-60 [4]): 5010 nM
- Efficacy (HL-60 [16]): 120%

SMILES: CCCCCCCCCCCCNC(=O)[C@H](N)CCCCN
- EC50 (HL-60 [2]): 794 nM
- Efficacy (HL-60 [6]): 108%

SMILES: CCCCCCCCCCCCNCCN=C(N)N
- Efficacy (HL-60 [12]): 128%
- EC50 (HL-60 [4]): 1000 nM
